We go through 18 compounds from ChEMBL document CHEMBL1255292, “New active drugs against liver stages of Plasmodium predicted by molecular topology” (Antimicrob Agents Chemother, 2008).

One data set concerns Plasmodium yoelii yoelii. The experiment in a line: Antimicrobial activity against Plasmodium yoelii 265 liver infected in mammalian hepatocytes after 48 hrs. The format is functional, organism-based. The conditions noted are these: Plasmodium yoelii, 265, Hepatocyte.
Data set [1] is described as follows: Cytotoxicity against Hepatocyte cells assessed as cell viability by MTT assay. It counts as cell-based. The note with it: hepatocytes; read-out: TC50 (the source's name). The method in brief: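 MTT assay in mouse hepatocyte cultures prepared as for infection. Drugs at eight concentrations from 6.4 x 10–3 to 100 µM, triplicate wells. MTT 0.5 mg/ml (final) added for 4 h at 37°C, cells taken up in ethanol/DMSO 50/50, absorbance 550 nm with 620 nm reference. Viability expressed as percent of drug-free controls; TC50 by linear regression.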

A short description of data set [2]: Selectivity index, ratio of TC50 for hepatocytes to IC50 for Plasmodium yoelii. Details: species or system Hepatocyte. The gist of the method:
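SI calculated as hepatocyte TC50 (MTT, mouse hepatocytes) divided by liver-stage IC50 against P. yoelii yoelii, both measured in this work.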

For the next data set, the system named is Plasmodium falciparum. The experiment in a line: Antimicrobial activity against Plasmodium falciparum NF54 schizonts in mammalian hepatocytes after 96 hrs. It counts as functional, organism-based. The conditions noted are these: NF54, Hepatocyte. The gist of the method: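 Primary hepatocytes isolated by collagenase perfusion, 10^5 cells per chamber-slide well, held 24 h at 37°C, 4% CO2, then infected with 9 x 10^4 NF54 sporozoites dissected from salivary glands of infected Anopheles stephensi. Drugs added at infection to duplicate cultures, seven concentrations from 1 x 10^-6 to 30 µM, renewed daily. Methanol-fixed; HSPi72 serum with FITC anti-mouse IgG; schizonts counted; IC50 by linear regression.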

On to `CC(C)(C)NC(=O)[C@@H]1CN(Cc2cccnc2)CCN1C[C@@H](O)C[C@@H](Cc1ccccc1)C(=O)N[C@H]1c2ccccc2C[C@H]1O`, for which the IC50 with Plasmodium yoelii yoelii came out at 5000 nM. The CC50 in data set [1] came out at 8.77 µM.

In turn, `O=C1C(O)=C([C@H]2CC[C@H](c3ccc(Cl)cc3)CC2)C(=O)c2ccccc21` [ATOVAQUONE] gave an IC50 in the data set with Plasmodium yoelii yoelii of 57 nM. Moreover, in data set [1], the CC50 is 16.5 µM. For the same compound, the “Selectivity Index” value in data set [2] is 289.

Turning to `CC(C)Nc1cccnc1N1CCN(C(=O)c2cc3cc(NS(C)(=O)=O)ccc3[nH]2)CC1` [DELAVIRDINE], in the data set with Plasmodium yoelii yoelii, the IC50 amounted to 0.846 nM. The CC50 in data set [1] is above 100 µM. Also, the “Selectivity Index” value in data set [2] is given as above 118000.

For the compound `CC(CCc1ccc(O)cc1)NCCc1ccc(O)c(O)c1` (stereo unspecified) [DOBUTAMINE], in the data set on Plasmodium yoelii yoelii, half-maximal inhibition (IC50) was put at 3.7 nM. In addition, the CC50 in data set [1] was above 100 µM. The “Selectivity Index” value in data set [2] is on record as above 27000.

The compound `CC[C@H](C)[C@H](NC(=O)[C@H]([C@@H](C)CC)N(C)C(C)=O)C(=O)N[C@H](C(=O)N[C@@H](CC(C)C)C(=O)[C@@]1(C)CO1)[C@@H](C)O` [EPOXOMYCIN] displayed an IC50 in the data set on Plasmodium yoelii yoelii of 3950 nM. In addition, in data set [1], the CC50 came to 47.3 µM. In addition, the “Selectivity Index” value in data set [2] was found to be 11.97.

Compound `COC(=O)Nc1nc2cc(Sc3ccccc3)ccc2[nH]1` [FENBENDAZOLE] showed an IC50 in the data set on Plasmodium yoelii yoelii of 30000 nM. For the same compound, the CC50 in data set [1] was above 100 µM. Further, in data set [2], the “Selectivity Index” value is given as above 3.33.

With `C=CC(C)(C)c1cc(/C=C/C(=O)c2ccc(O)cc2)c(OC)cc1O` [LICOAGROCHACONE A], the IC50 with Plasmodium yoelii yoelii came to 0.927 nM. Further, in data set [1], the CC50 is 63.4 µM. Further, the “Selectivity Index” value in data set [2] came out at 68300.

For the compound `COCC(=O)O[C@]1(CCN(C)CCCc2nc3ccccc3[nH]2)CCc2cc(F)ccc2[C@@H]1C(C)C` [MIBEFRADIL], the IC50 with Plasmodium yoelii yoelii came out at 0.873 nM. Besides, in data set [1], the CC50 was found to be 67.9 µM. Also, the “Selectivity Index” value in data set [2] turned out to be 77000.

The compound `Clc1ccc(COC(Cn2ccnc2)c2ccc(Cl)cc2Cl)c(Cl)c1` (stereo unspecified) [MICONAZOLE] gave an IC50 with Plasmodium yoelii yoelii of 2.03 nM. Besides, the CC50 in data set [1] amounted to 70.4 µM. Further, the “Selectivity Index” value in data set [2] was determined as 34700.

Regarding `CC[C@@]1([C@@H]2O[C@@H]([C@H]3O[C@@](O)(CO)[C@H](C)C[C@@H]3C)C[C@@H]2C)CC[C@H]([C@]2(C)CC[C@]3(C[C@H](O)[C@@H](C)[C@@H]([C@@H](C)[C@@H](OC)[C@H](C)C(=O)O)O3)O2)O1` [MONENSIN], the IC50 in the data set with Plasmodium yoelii yoelii is below 0.001 nM; in the data set with Plasmodium falciparum, below 1 pM. Also, the CC50 in data set [1] was above 32 µM. In data set [2], the “Selectivity Index” value is listed as above 32000000.

Consider `CO[C@@H]1C[C@@H](C[C@H]2CC[C@H](C)[C@H]([C@@H](C)C(=O)O)O2)O[C@]2(O[C@](C)([C@H]3CC[C@@](C)([C@@H]4O[C@@H]([C@H]5O[C@@](O)(CO)[C@H](C)C[C@@H]5C)C[C@@H]4C)O3)C[C@H]2C)[C@@H]1C` [NIGERICIN], for which the IC50 in the data set on Plasmodium yoelii yoelii is below 0.001 nM; with Plasmodium falciparum it was below 1 pM. Further, the CC50 in data set [1] was 13.2 µM. Moreover, the “Selectivity Index” value in data set [2] is on record as above 13200000.

In the data set with Plasmodium yoelii yoelii, `CC(Cc1ccc(O)c(O)c1)C(C)Cc1ccc(O)c(O)c1` (stereo unspecified) [NORDIHYDROGUAIARETIC ACID] had an IC50 of 30000 nM. The CC50 in data set [1] was above 100 µM. Also, the “Selectivity Index” value in data set [2] is on record as above 3.33.

Turning to `COc1cc(NC(C)CCCN)c2ncccc2c1` (stereo unspecified) [PRIMAQUINE], the CC50 in data set [1] came out at 12.5 µM.

In the case of `CCN(CC)CCCC(C)Nc1c2ccc(Cl)cc2nc2ccc(OC)cc12` (stereo unspecified) [QUINACRINE], in the data set on Plasmodium yoelii yoelii, the IC50 stood at 30000 nM. Besides, in data set [1], the CC50 was above 11.6 µM. The “Selectivity Index” value in data set [2] is reported as above 0.38.

For the compound `CC(N)C12CC3CC(CC(C3)C1)C2` (stereo unspecified) [RIMANTADINE], 35.6 nM corresponded to half-maximal inhibition with Plasmodium yoelii yoelii (IC50). In addition, the CC50 in data set [1] is above 100 µM. In addition, in data set [2], the “Selectivity Index” value is listed as above 3.33.

Turning to `CC(C)c1nc(CN(C)C(=O)N[C@H](C(=O)N[C@@H](Cc2ccccc2)C[C@H](O)[C@H](Cc2ccccc2)NC(=O)OCc2cncs2)C(C)C)cs1` [RITONAVIR], the IC50 with Plasmodium yoelii yoelii came to 34.2 nM.

In the data set on Plasmodium yoelii yoelii, `CCOC(=O)NC(=S)Nc1ccccc1NC(=S)NC(=O)OCC` [THIOPHANATE] showed a concentration for half-maximal inhibition (IC50) of 30000 nM. In data set [1], the CC50 is above 100 µM. In addition, in data set [2], the “Selectivity Index” value is given as above 3.33.

On to `CC[C@]1(O)C[C@@H]2CN(CCc3c([nH]c4ccccc34)[C@@](C(=O)OC)(c3cc4c(cc3OC)N(C)[C@H]3[C@@](O)(C(=O)OC)[C@H](OC(C)=O)[C@]5(CC)C=CCN6CC[C@]43[C@@H]65)C2)C1` [VINBLASTINE], for which, in the data set on Plasmodium yoelii yoelii, the IC50 is 7950 nM. In addition, the CC50 in data set [1] turned out to be 54.5 µM. Besides, the “Selectivity Index” value in data set [2] is listed as 6.85.
